Columns and labels:
Assay type in all cases: functional
Parameters in all cases: scale not given: the % may be the effect or the level left
CCRF-CEM = experiment: Growth inhibition of human CCRF-CEM cells assessed tumor cell growth at 10^-5 M
Summary of the method: (§1)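 NCI 60-human-tumor-cell-line panel screen. Each compound was tested at a single concentration of 10^-5 M, and percent growth of tumor cells was recorded for each cell line. Growth inhibition was expressed from these percent-growth values.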

HL-60(TB) = experiment: Growth inhibition of human HL-60(TB) cells assessed tumor cell growth at 10^-5 M
Summary of the method: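 HL-60(TB), part of the 60-line panel, tested at a single concentration of 10^-5 M. The read-out is percent tumor cell growth relative to untreated growth.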

K562 = experiment: Growth inhibition of human K562 cells assessed tumor cell growth at 10^-5 M; summary of the method: as §1
MOLT-4 = experiment: Growth inhibition of human MOLT4 cells assessed tumor cell growth at 10^-5 M; summary of the method: as §1
[1] = Growth inhibition of human […] cells assessed tumor cell growth at 10^-5 M; summary of the method: as §1
SR = experiment: Growth inhibition of human SR cells assessed tumor cell growth at 10^-5 M
Summary of the method: (§2)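 Single-dose screen at 10^-5 M across the 60 human tumor cell line panel, run to NCI standards. The value is the percent growth of each cell line in the presence of compound. Compounds active at this dose moved on to five-concentration testing (10^-4 to 10^-8 M).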

A549 = experiment: Growth inhibition of human A549 cells assessed tumor cell growth at 10^-5 M; summary of the method: as §1
EKVX = experiment: Growth inhibition of human EKVX cells assessed tumor cell growth at 10^-5 M; summary of the method: as §1
HOP-62 = experiment: Growth inhibition of human HOP62 cells assessed tumor cell growth at 10^-5 M; summary of the method: as §1
HOP-92 = experiment: Growth inhibition of human HOP92 cells assessed tumor cell growth at 10^-5 M; summary of the method: as §1
NCI-H226 = experiment: Growth inhibition of human NCI-H226 cells assessed tumor cell growth at 10^-5 M; summary of the method: as §1
NCI-H23 = experiment: Growth inhibition of human NCI-H23 cells assessed tumor cell growth at 10^-5 M; summary of the method: as §1
NCI-H322M = experiment: Growth inhibition of human NCI-H322M cells assessed tumor cell growth at 10^-5 M; summary of the method: as §1
NCI-H460 = experiment: Growth inhibition of human NCI-H460 cells assessed tumor cell growth at 10^-5 M; summary of the method: as §1
NCI-H522 = experiment: Growth inhibition of human NCI-H522 cells assessed tumor cell growth at 10^-5 M; summary of the method: as §1
COLO 205 = experiment: Growth inhibition of human COLO205 cells assessed tumor cell growth at 10^-5 M; summary of the method: as §1
HCC 2998 = experiment: Growth inhibition of human HCC2998 cells assessed tumor cell growth at 10^-5 M; summary of the method: as §1
HCT-116 = experiment: Growth inhibition of human HCT116 cells assessed tumor cell growth at 10^-5 M; summary of the method: as §1
HCT-15 = experiment: Growth inhibition of human HCT15 cells assessed tumor cell growth at 10^-5 M; summary of the method: as §1
HT-29 = experiment: Growth inhibition of human HT-29 cells assessed tumor cell growth at 10^-5 M; summary of the method: as §1
KM12 = experiment: Growth inhibition of human KM12 cells assessed tumor cell growth at 10^-5 M; summary of the method: as §1
SW-620 = experiment: Growth inhibition of human SW620 cells assessed tumor cell growth at 10^-5 M; summary of the method: as §2
SF-268 = experiment: Growth inhibition of human SF268 cells assessed tumor cell growth at 10^-5 M; summary of the method: as §1
SF-295 = experiment: Growth inhibition of human SF295 cells assessed tumor cell growth at 10^-5 M; summary of the method: as §1
SF-539 = experiment: Growth inhibition of human SF539 cells assessed tumor cell growth at 10^-5 M; summary of the method: as §1
SNB-19 = experiment: Growth inhibition of human SNB19 cells assessed tumor cell growth at 10^-5 M; summary of the method: as §2
SNB-75 = experiment: Growth inhibition of human SNB75 cells assessed tumor cell growth at 10^-5 M; summary of the method: as §2
U-251 = experiment: Growth inhibition of human U251 cells assessed tumor cell growth at 10^-5 M; summary of the method: as §2
LOX IMVI = experiment: Growth inhibition of human LOXIMVI cells assessed tumor cell growth at 10^-5 M; summary of the method: as §1
Malme-3M = experiment: Growth inhibition of human MALME-3M cells assessed tumor cell growth at 10^-5 M; summary of the method: as §1
M14 = experiment: Growth inhibition of human M14 cells assessed tumor cell growth at 10^-5 M; summary of the method: as §1
MDA-MB-435 = experiment: Growth inhibition of human MDA-MB-435 cells assessed tumor cell growth at 10^-5 M; summary of the method: as §1
SK-MEL-2 = experiment: Growth inhibition of human SK-MEL-2 cells assessed tumor cell growth at 10^-5 M; summary of the method: as §1
SK-MEL-28 = experiment: Growth inhibition of human SK-MEL-28 cells assessed tumor cell growth at 10^-5 M; summary of the method: as §1
SK-MEL-5 = experiment: Growth inhibition of human SK-MEL-5 cells assessed tumor cell growth at 10^-5 M; summary of the method: as §1
UACC-257 = experiment: Growth inhibition of human UACC257 cells assessed tumor cell growth at 10^-5 M; summary of the method: as §2
UACC-62 = experiment: Growth inhibition of human UACC62 cells assessed tumor cell growth at 10^-5 M; summary of the method: as §2
IGROV-1 = experiment: Growth inhibition of human IGROV1 cells assessed tumor cell growth at 10^-5 M; summary of the method: as §1
OVCAR-3 = experiment: Growth inhibition of human OVCAR3 cells assessed tumor cell growth at 10^-5 M; summary of the method: as §1
OVCAR-4 = experiment: Growth inhibition of human OVCAR4 cells assessed tumor cell growth at 10^-5 M; summary of the method: as §1
OVCAR-5 = experiment: Growth inhibition of human OVCAR5 cells assessed tumor cell growth at 10^-5 M; summary of the method: as §1
OVCAR-8 = experiment: Growth inhibition of human OVCAR8 cells assessed tumor cell growth at 10^-5 M; summary of the method: as §1
NCI/ADR-RES = experiment: Growth inhibition of human NCI/ADR-RES cells assessed tumor cell growth at 10^-5 M; summary of the method: as §1
SK-OV-3 = experiment: Growth inhibition of human SKOV3 cells assessed tumor cell growth at 10^-5 M; summary of the method: as §1
786-0 = experiment: Growth inhibition of human 786-0 cells assessed tumor cell growth at 10^-5 M; summary of the method: as §1
A498 = experiment: Growth inhibition of human A498 cells assessed tumor cell growth at 10^-5 M; summary of the method: as §1
ACHN = experiment: Growth inhibition of human ACHN cells assessed tumor cell growth at 10^-5 M; summary of the method: as §1
CAKI-1 = experiment: Growth inhibition of human Caki1 cells assessed tumor cell growth at 10^-5 M; summary of the method: as §1
RXF 393 = experiment: Growth inhibition of human RXF393 cells assessed tumor cell growth at 10^-5 M; summary of the method: as §1
SN12C = experiment: Growth inhibition of human SN12C cells assessed tumor cell growth at 10^-5 M; summary of the method: as §1
TK-10 = experiment: Growth inhibition of human TK10 cells assessed tumor cell growth at 10^-5 M; summary of the method: as §2
UO-31 = experiment: Growth inhibition of human UO31 cells assessed tumor cell growth at 10^-5 M; summary of the method: as §2
PC-3 = experiment: Growth inhibition of human PC3 cells assessed tumor cell growth at 10^-5 M; summary of the method: as §1
DU-145 = experiment: Growth inhibition of human DU145 cells assessed tumor cell growth at 10^-5 M; summary of the method: as §1
MCF7 = experiment: Growth inhibition of human MCF7 cells assessed tumor cell growth at 10^-5 M; summary of the method: as §1
MDA-MB-231 = experiment: Growth inhibition of human MDA-MB-231 cells assessed tumor cell growth at 10^-5 M; summary of the method: as §1
[2] = Growth inhibition of human Hs 578T cells assessed tumor cell growth at 10^-5 M; summary of the method: as §1
BT-549 = experiment: Growth inhibition of human BT549 cells assessed tumor cell growth at 10^-5 M; summary of the method: as §1
T47D = experiment: Growth inhibition of human T47D cells assessed tumor cell growth at 10^-5 M; summary of the method: as §2
MDA-MB-468 = experiment: Growth inhibition of human MDA-MB-468 cells assessed tumor cell growth at 10^-5 M; summary of the method: as §1

O=C1C(=Cc2cn(Cc3ccccc3)c3ccccc23)C(=O)N(Cc2ccccc2)C(=O)N1Cc1ccccc1
Activity (CCRF-CEM): 117.9%
Activity (HL-60(TB)): 96.4%
Activity (K562): 81.4%
Activity (MOLT-4): 95.2%
Activity [1]: 93.2%
Activity (SR): 87.2%
Activity (A549): 80%
Activity (EKVX): 97.5%
Activity (HOP-62): 85.4%
Activity (HOP-92): 90.9%
Activity (NCI-H226): -49.4%
Activity (NCI-H23): 87.7%
Activity (NCI-H322M): 105%
Activity (NCI-H460): 36%
Activity (NCI-H522): 87.6%
Activity (COLO 205): 26.4%
Activity (HCC 2998): 97.4%
Activity (HCT-116): 76.1%
Activity (HCT-15): 85.7%
Activity (HT-29): 110.8%
Activity (KM12): 100.7%
Activity (SW-620): 100.6%
Activity (SF-268): 87.5%
Activity (SF-295): 34.3%
Activity (SF-539): 83.5%
Activity (SNB-19): 87.1%
Activity (SNB-75): 44.9%
Activity (U-251): 75.6%
Activity (LOX IMVI): 87.1%
Activity (Malme-3M): 104.8%
Activity (M14): 103.5%
Activity (MDA-MB-435): 108.2%
Activity (SK-MEL-2): 83.9%
Activity (SK-MEL-28): 109.5%
Activity (SK-MEL-5): 104.1%
Activity (UACC-257): 52.9%
Activity (UACC-62): 53.1%
Activity (IGROV-1): 75.7%
Activity (OVCAR-3): 97.7%
Activity (OVCAR-4): 57.3%
Activity (OVCAR-5): -7.2%
Activity (OVCAR-8): 83.5%
Activity (NCI/ADR-RES): 105.7%
Activity (SK-OV-3): 47.7%
Activity (786-0): 93.2%
Activity (A498): -95.7%
Activity (ACHN): 86.2%
Activity (CAKI-1): 94.6%
Activity (RXF 393): 57.6%
Activity (SN12C): 101.3%
Activity (TK-10): 40.6%
Activity (UO-31): 73.3%
Activity (PC-3): 90.3%
Activity (DU-145): 110.4%
Activity (MCF7): 80.2%
Activity (MDA-MB-231): 89.3%
Activity [2]: 90.7%
Activity (BT-549): 118.1%
Activity (T47D): 51.6%
Activity (MDA-MB-468): -71.7%

Source: ChEMBL document CHEMBL1811814, “Synthesis and evaluation of indole, pyrazole, chromone and pyrimidine based conjugates for tumor growth inhibitory activities--development of highly efficacious cytotoxic agents” (Eur J Med Chem, 2010)
